Consider 41 compounds from ChEMBL document CHEMBL3779804, “Novel Ferroptosis Inhibitors with Improved Potency and ADME Properties” (J Med Chem, 2016).

Series [1] can be described thus: Antiferroptotic activity in human IMR32 neuroblastoma cells assessed as inhibition of erastin-induced cell death preincubated for 1 hr before erastin stimulation and measured after 13 hrs by fluorescence plate reader method. Particulars: IMR-32. Format: functional. The method, boiled down: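 Human IMR-32 neuroblastoma cells seeded at 25,000/well, next day pretreated 1 h in triplicate with a 1/3 dilution series (5 μM to 0.68 nM) plus Sytox Green (1.6 μM), then stimulated with erastin (10 μM). Sytox Green fluorescence (ex 485/em 520 nm) read after 13 h; Triton-X100 (0.05%) lysis as 100% death reference; % death background-corrected; IC50 determined.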

The nature of series [2]: Kinetic solubility of the compound in PBS buffer at pH 7.4 after 2 hrs at 37 deg C by turbidimetric analysis. To be noted: read-out: Kinetic_solubility. Format: physicochemical. The method, boiled down: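 Turbidimetric kinetic solubility by UV-vis reading; final test concentrations 3.125–200 μM, from DMSO solution diluted into 10 mM PBS pH 7.4.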
The nature of series [3]: Half life in human liver microsomes by LC/MS/MS analysis. Format: ADME. The method, boiled down:
(§1)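 Compound incubated with liver microsomes (CYP450 and other NADP-dependent enzymes); parent loss monitored and expressed as half-life in min.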
On the technique in general: Liver microsomes are vesicles of endoplasmic reticulum, rich in cytochrome P450 enzymes.

Series [4] in a line: Half life in mouse liver microsomes by LC/MS/MS analysis. Format: ADME. The gist of the method: as §1
The nature of series [5]: Stability in human plasma assessed as percentage recovery after 6 hrs by LC/MS/MS analysis. Particulars: read-out: Drug recovery. Format: ADME, cell-free. The gist of the method: (§2)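 Compound incubated in plasma up to 6 h; result given as percentage of parent compound remaining.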
A short description of series [6]: Stability in mouse plasma assessed as percentage recovery after 6 hrs by LC/MS/MS analysis. The class given is ADME, cell-free. To be noted: read-out: Drug recovery. The gist of the method: as §2
Series [7] can be described thus: Antiferroptotic activity in human HT1080 cells assessed as inhibition of erastin-induced cell death by Alamar blue assay. Format: functional, cell-based. Particulars: HT-1080.
Series [8] is described as follows: Antiferroptotic activity in human HT1080 cells assessed as inhibition of erastin-induced cell death. To be noted: HT-1080. The class given is functional, cell-based.
A short description of series [9]: Antiferroptotic activity in human HT1080 cells assessed as inhibition of erastin-induced cell death by cell based assay. The class given is functional. To be noted: HT-1080.
Series [10] is described as follows: Half life in C57BL/6 mouse plasma. Format: ADME, cell-free.
Series [11] is described as follows: Intrinsic clearance in C57BL/6 mouse liver microsomes. The class given is ADME.

Values after ≈ are worked out from the molar mass of the structure shown. Where only a bound is given, the exact number is not on record here.

With `CCOC(=O)c1ccc(NC2CCCCC2)c(N)c1`, the IC50 (as a rule, the concentration at which inhibition is half-maximal) is 18 nM in series [1] and 95 nM in series [7]. Also, the solubility kinetic at 2 h in series [2] was more than 200 µM. The half-life (as a rule, the time needed for the level to fall by half in the phase considered) in series [3] came to 6.9 min; in [4] it was 1.9 min. For the same compound, the remaining at 6 h in series [5] amounted to 100%; in series [6] it was 0%.
On to `CCOC(=O)c1ccc(NC2CCCCC2)c(NCc2ccccc2)c1`, for which the IC50 in series [8] came out at 6 nM.
On to `CNS(=O)(=O)c1ccc(NC2C3CC4CC(C3)CC2C4)c(NCc2ccccc2)c1` (centres undefined), for which, in [1], the half-maximal inhibitory concentration (IC50) is 4.9 nM.
For `CCNS(=O)(=O)c1ccc(NC2CC3CCC2C3)c(NCc2ccccc2)c1` (centres undefined), the IC50 in [1] was 3 nM.
In the case of `CCNS(=O)(=O)c1ccc(NC2CCCCCCC2)c(NCc2ccccc2)c1`, the IC50 in [1] was found to be 2.4 nM.
Turning to `CCNS(=O)(=O)c1ccc(NC2CCCC2)c(NCc2ccncc2)c1`, the IC50 in [1] amounted to 36 nM.
As for `CCNS(=O)(=O)c1ccc(NC2CCCCC2)c(N)c1`, in series [1], the IC50 is 67 nM. In addition, the solubility kinetic at 2 h in [2] came to 12.5 µM (≈ 3.72 µg/mL). Besides, the half-life in [3] amounted to 37 min; in [4], 31 min. In addition, the values for the remaining at 6 h in series [5] and in [6] were 81.9% and 86.2%, respectively.
As for `CC(C)(C)NS(=O)(=O)c1ccc(NC2CCCCC2)c(NCc2ccncc2)c1`, in [1], the IC50 was 11 nM.
In the case of `CNS(=O)(=O)c1ccc(NC2CCCCC2)c(N)c1`, the IC50 in [1] amounted to 76 nM.
`CCNC(=O)c1ccc(NC2C3CC4CC(C3)CC2C4)c(NCc2ccncc2)c1` (centres undefined): the IC50 in series [1] came to 3.4 nM. Moreover, the solubility kinetic at 2 h in series [2] worked out at 25 µM (≈ 10.1 µg/mL). Moreover, the half-life was 16 min in series [3] and 30 min in series [4]. Besides, the remaining at 6 h in [5] and in series [6] was 100% each time.
As to `CCNS(=O)(=O)c1ccc(NC2CC3CCC2C3)c(NCc2ccncc2)c1` (centres undefined), the IC50 in [1] amounted to 9.4 nM.
On the same count and under the same terms, the value for `CNS(=O)(=O)c1ccc(NC2C3CC4CC(C3)CC2C4)c(NCc2ccncc2)c1` (centres undefined) was 6.4 nM; that for `CCNC(=O)c1ccc(NC2CCCCC2)c(NCc2ccccc2)c1` was 21 nM.
For `COC(=O)c1ccc(NC2CCCCC2)c(N)c1`, the IC50 in [1] was found to be 34 nM.
Same read-out and setting: the value for `CCNS(=O)(=O)c1ccc(NC2C3CC4CC(C3)CC2C4)c(N)c1` (centres undefined) was 17 nM; that for `CCNS(=O)(=O)c1ccc(NC2CCCCCCC2)c(N)c1` was 9.3 nM; that for `CC(C)(C)NS(=O)(=O)c1ccc(NC2CCCCC2)c(NCc2ccccc2)c1` was 6.2 nM.
The same measure, in the same setting: to `CCNC(=O)c1ccc(NC2CCCCC2)c(NCc2ccncc2)c1` belongs 26 nM.
For the compound `CCNS(=O)(=O)c1ccc(NC2CCCCC2)c(NCc2ccccc2)c1`, the IC50 in [1] was determined as 4 nM. In addition, the solubility kinetic at 2 h in series [2] stood at 12.5 µM (≈ 4.84 µg/mL). Also, the figures for the half-life in [3] and in series [4] were 88 min and 187 min, respectively. Besides, the remaining at 6 h came out at 100% in series [5] and 98.6% in [6].
On to `CCNC(=O)c1ccc(NC2C3CC4CC(C3)CC2C4)c(NCc2ccccc2)c1` (centres undefined), for which, in [1], the IC50 came to 6.5 nM.
Same read-out and setting: the value for `CCNC(=O)c1ccc(NC2C3CC4CC(C3)CC2C4)c(N)c1` (centres undefined) was 14 nM; that for `CC(C)(C)NS(=O)(=O)c1ccc(NC2C3CC4CC(C3)CC2C4)c(N)c1` (centres undefined) was 6 nM; that for `CCNS(=O)(=O)c1ccc(NC2CC2)c(NCc2ccncc2)c1` was 128 nM.
On the same count and under the same terms, to `CC(C)(C)NS(=O)(=O)c1ccc(NC2C3CC4CC(C3)CC2C4)c(NCc2ccncc2)c1` (centres undefined) belongs 5.2 nM.
The same measure, in the same setting: the value for `CCNS(=O)(=O)c1ccc(NC2CCCC2)c(NCc2ccccc2)c1` was 8.2 nM.
Take `CCNS(=O)(=O)c1ccc(NC2C3CC4CC(C3)CC2C4)c(NCc2ccccc2)c1` (centres undefined): the IC50 in series [1] came out at 3.5 nM. For the same compound, the solubility kinetic at 2 h in [2] was 12.5 µM (≈ 5.5 µg/mL). Besides, the half-life was found to be 36 min in series [3] and 31 min in series [4]. Also, the remaining at 6 h in [5] was 100%; in series [6], 99.4%.
Turning to `CCNS(=O)(=O)c1ccc(NC2CC2)c(N)c1`, in series [1], the IC50 was found to be 76 nM.
Turning to `CCNS(=O)(=O)c1ccc(NC2CC2)c(NCc2ccccc2)c1`, in series [1], the IC50 was found to be 61 nM.
Take `CCNS(=O)(=O)c1ccc(NC2CCCCC2)c(NCc2ccncc2)c1`: in series [1], the IC50 stood at 23 nM.
In the case of `Nc1cc(C(=O)O)ccc1NC1CCCCC1`, the IC50 in series [1] amounted to 210 nM.
For `CC(C)(C)OC(=O)c1ccc(NC23CC4CC(CC(C4)C2)C3)c(/N=C\c2cncnc2)c1`, in [9], the IC50 was determined as 350 nM. The half-life in [10] is not below 120 min. The compound further gave a CLH in series [11] of less than 0.5 mL/min/g.
For the compound `CNS(=O)(=O)c1ccc(NC2CCCCC2)c(NCc2ccncc2)c1`, the IC50 in [1] is 15 nM.
Same read-out and setting: the value for `CCNS(=O)(=O)c1ccc(NC2CCCCCCC2)c(NCc2ccncc2)c1` was 22 nM; that for `CCNS(=O)(=O)c1ccc(NC2CC3CCC2C3)c(N)c1` (centres undefined) was 28 nM.
For `CCNS(=O)(=O)c1ccc(NC2C3CC4CC(C3)CC2C4)c(NCc2ccncc2)c1` (centres undefined), the IC50 in series [1] was 3.9 nM. Further, the solubility kinetic at 2 h in series [2] turned out to be 12.5 µM (≈ 5.51 µg/mL). Moreover, the half-life in [3] was found to be 64 min; in series [4], 26 min. For the same compound, the remaining at 6 h in series [5] and in [6] was 100% each time.
In the case of `CNS(=O)(=O)c1ccc(NC2C3CC4CC(C3)CC2C4)c(N)c1` (centres undefined), the IC50 in [1] was found to be 11 nM.
On the same count and under the same terms, to `CC(C)(C)NS(=O)(=O)c1ccc(NC2C3CC4CC(C3)CC2C4)c(NCc2ccccc2)c1` (centres undefined) belongs 3.4 nM; to `CC(C)(C)NS(=O)(=O)c1ccc(NC2CCCCC2)c(N)c1`, 27 nM; to `CNS(=O)(=O)c1ccc(NC2CCCCC2)c(NCc2ccccc2)c1`, 3.7 nM.
For the compound `CCNS(=O)(=O)c1ccc(NC2CCCC2)c(N)c1`, in [1], the IC50 is 82 nM.
On the same count and under the same terms, the value for `CCNC(=O)c1ccc(NC2CCCCC2)c(N)c1` was 88 nM.
